Reference: ChEMBL document CHEMBL1811806, “Synthesis and biological evaluation of 4β-acrylamidopodophyllotoxin congeners as DNA damaging agents” (2011)
Calls of active or inactive are those of the source. The calls are words filed in the database; no cut-off is given here.

How the values were obtained:
COLO 205 = experiment: Cytotoxicity against human COLO205 cells after 48 hrs by sulforhodamine B assay; type: functional; details: COLO 205, 48 h
Outline: (§1)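 SRB growth assay, 48 h continuous exposure. Cells grown in DMEM with 10% FBS and 2 mM L-glutamine, plated at densities set by doubling time, preincubated 24 h at 37 °C, 5% CO2. Four concentrations (0.1, 1, 10, 100 µM) in triplicate wells. TCA fixation, 0.4% SRB staining, absorbance at 540 nm against 690 nm reference. GI50 from time-zero-corrected growth; repeated three times.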

[1] = Cytotoxicity against human Gurav cells after 48 hrs by sulforhodamine B assay; type: functional; outline: as §1
A2780 = experiment: Cytotoxicity against human A2780 cells after 48 hrs by sulforhodamine B assay; type: functional; details: A2780, 48 h; outline: as §1
ZR-75-1 = experiment: Cytotoxicity against human ZR-75-1 cells after 48 hrs by sulforhodamine B assay; type: functional; details: ZR-75-1, 48 h; outline: as §1
HOP-62 = experiment: Cytotoxicity against human HOP62 cells after 48 hrs by sulforhodamine B assay; type: functional; details: HOP-62, 48 h; outline: as §1
[2] = Cytotoxicity against human DWD cells after 48 hrs by sulforhodamine B assay; type: functional; outline: as §1
A549 = experiment: Cytotoxicity against human A549 cells after 48 hrs by sulforhodamine B assay; type: functional; details: A549, 48 h; outline: as §1
MCF7 [3] = experiment: Cytotoxicity against human MCF7 cells after 48 hrs by sulforhodamine B assay; type: functional; details: MCF7, 48 h; outline: as §1
MCF7 [4] = experiment: Cell cycle arrest in human MCF7 cells assessed as accumulation at G1 phase at 2 uM after 24 hrs by propidium iodide staining based flow cytometry (reference value: 60.5%); type: functional
MCF7 [5] = experiment: Cell cycle arrest in human MCF7 cells assessed as accumulation at G2/M phase at 2 uM after 24 hrs by propidium iodide staining based flow cytometry (reference value: 26.42%); type: functional
MCF7 [6] = experiment: Cell cycle arrest in human MCF7 cells assessed as accumulation at S phase at 2 uM after 24 hrs by propidium iodide staining based flow cytometry (reference value: 6.99%); type: functional
MCF7 [7] = experiment: Cell cycle arrest in human MCF7 cells assessed as accumulation at GO phase at 2 uM after 24 hrs by propidium iodide staining based flow cytometry (reference value: 6.09%); type: functional
MCF7 [8] = experiment: Cytotoxicity against human MCF7 cells at 2 to 4 uM after 24 hrs by MTT assay; type: functional, cell-based
Outline: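 MCF-7 cells in DMEM with 10% fetal calf serum and penicillin/streptomycin, seeded at 10,000 cells/well and incubated overnight. Treated at 2 and 4 µM for 24 h, then medium replaced with MTT and incubated 2 h at 37 °C. Formazan dissolved in extraction buffer and read at 570 nm.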

MCF7 [9] = experiment: Induction of apoptosis in human MCF7 cells assessed as double-strand DNA breaks at 2 uM after 24 hrs measured as phosphorylation at ser-139 on H2AX protein by immunostaining relative to control; type: functional
Outline: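 MCF-7 cells on coverslips treated 24 h at 2 µM, fixed in 4% paraformaldehyde for 20 min at room temperature, blocked with 1% BSA for 60 min. Anti-γ-H2AX (Ser139) antibody at 1:100 for 2 h at room temperature, then FITC-conjugated anti-rabbit secondary for 1 h. Foci-positive cells scored as percentage against DMSO control.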

MCF7 [10] = experiment: Induction of apoptosis in human MCF7 cells assessed as single-strand DNA break at 2 uM after 24 hrs by comet assay relative to control; type: functional
Outline: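 Alkaline comet assay in MCF-7 cells after 24 h at 2 µM. Electrophoresis 20 min at 40 V in 0.5% TBE pH 8, SYBR Green I stain, fluorescence microscopy; percentage of cells with tails scored.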

| Compound | GI50 (COLO 205) [nM] | GI50 [1] [nM] | GI50 (A2780) [nM] | GI50 (ZR-75-1) [nM] | GI50 (HOP-62) [nM] | GI50 [2] [nM] | GI50 (A549) [nM] | GI50 (MCF7 [3]) [nM] | Activity (MCF7 [4]) [%] | Activity (MCF7 [5]) [%] | Activity (MCF7 [6]) [%] | Activity (MCF7 [7]) [%] | Activity (MCF7 [8]) | Activity (MCF7 [9]) | Activity (MCF7 [10]) [%] |
| --- | --- | --- | --- | --- | --- | --- | --- | --- | --- | --- | --- | --- | --- | --- | --- |
| COc1ccc(/C=C(/C(=O)N[C@@H]2c3cc4c(cc3[C@@H](c3cc(OC)c(OC)c(OC)c3)[C@H]3C(=O)OC[C@@H]32)OCO4)c2cc(OC)c(OC)c(OC)c2)cc1[N+](=O)[O-] | 2700 | 2600 | 2500 | 2200 | 2300 | 2900 | – | – | – | – | – | – | – | – | – |
| COc1cc(/C=C(/C(=O)N[C@@H]2c3cc4c(cc3[C@@H](c3cc(OC)c(OC)c(OC)c3)[C@H]3C(=O)OC[C@@H]32)OCO4)c2cc(OC)c(OC)c(OC)c2)ccc1O | – | – | – | 2900 | 2500 | – | 2400 | – | – | – | – | – | – | – | – |
| COc1cc(/C(=C\c2ccc(O)cc2)C(=O)N[C@@H]2c3cc4c(cc3[C@@H](c3cc(OC)c(OC)c(OC)c3)[C@H]3C(=O)OC[C@@H]32)OCO4)cc(OC)c1OC | – | 2700 | – | 2700 | 2600 | 2700 | 2300 | – | – | – | – | – | – | – | – |
| COc1cc(/C(=C\c2cccc([N+](=O)[O-])c2)C(=O)N[C@@H]2c3cc4c(cc3[C@@H](c3cc(OC)c(OC)c(OC)c3)[C@H]3C(=O)OC[C@@H]32)OCO4)cc(OC)c1OC | – | 2100 | 2500 | – | 170 | < 100 | 2400 | 2700 | – | – | – | – | – | – | – |
| COc1cccc(/C=C(/C(=O)N[C@@H]2c3cc4c(cc3[C@@H](c3cc(OC)c(OC)c(OC)c3)[C@H]3C(=O)OC[C@@H]32)OCO4)c2cc(OC)c(OC)c(OC)c2)c1 | – | 2100 | < 100 | 180 | 180 | 2200 | 2700 | < 100 | 52.49 | 36.35 | 6.43 | 4.83 | Active | – | – |
| COc1cc(/C(=C\c2ccc([N+](=O)[O-])cc2)C(=O)N[C@@H]2c3cc4c(cc3[C@@H](c3cc(OC)c(OC)c(OC)c3)[C@H]3C(=O)OC[C@@H]32)OCO4)cc(OC)c1OC | 2100 | 2100 | 2600 | 2200 | 2700 | 2400 | – | – | – | – | – | – | – | – | – |
| COc1cc(/C(=C\c2ccc(O)c([N+](=O)[O-])c2)C(=O)N[C@@H]2c3cc4c(cc3[C@@H](c3cc(OC)c(OC)c(OC)c3)[C@H]3C(=O)OC[C@@H]32)OCO4)cc(OC)c1OC | 2000 | 190 | 2200 | 180 | 190 | < 100 | – | 2700 | – | – | – | – | – | – | – |
| COc1cc([C@@H]2c3cc4c(cc3[C@@H](O[C@@H]3O[C@@H]5CO[C@@H](C)O[C@H]5[C@H](O)[C@H]3O)[C@H]3COC(=O)[C@H]23)OCO4)cc(OC)c1O [ETOPOSIDE] | 130 | 500 | 1300 | 200 | 800 | 600 | 3080 | 2100 | 17.29 | 62.86 | 12.31 | 7.54 | Active | 70% | 10 |
| COc1ccc(/C=C(/C(=O)N[C@@H]2c3cc4c(cc3[C@@H](c3cc(OC)c(OC)c(OC)c3)[C@H]3C(=O)OC[C@@H]32)OCO4)c2cc(OC)c(OC)c(OC)c2)cc1O | – | – | – | – | 2900 | – | 2900 | – | – | – | – | – | – | – | – |
| COc1ccc(/C=C(/C(=O)N[C@@H]2c3cc4c(cc3[C@@H](c3cc(OC)c(OC)c(OC)c3)[C@H]3C(=O)OC[C@@H]32)OCO4)c2cc(OC)c(OC)c(OC)c2)cc1 | 170 | 2200 | 2500 | 2900 | – | 2300 | – | 2900 | – | – | – | – | – | – | – |
| COc1cc([C@@H]2c3cc4c(cc3[C@H](O)[C@H]3COC(=O)[C@H]23)OCO4)cc(OC)c1OC [PODOFILOX] | – | – | – | – | – | – | – | – | 2.38 | 86.59 | 5.13 | 5.9 | inactive | inactive | – |
| COc1ccccc1/C(=C\c1ccc([N+](=O)[O-])cc1)C(=O)O | – | – | – | – | – | – | – | – | 66.28 | 20.12 | 10.53 | 3.07 | inactive | 30% | 20 |
| COc1cccc2c1C(=O)c1c(O)c3c(c(O)c1C2=O)C[C@@](O)(C(=O)CO)C[C@@H]3O[C@H]1C[C@H](N)[C@H](O)[C@H](C)O1 [DOXORUBICIN] | < 100 | < 100 | < 100 | 110 | 150 | < 100 | < 100 | 130 | – | – | – | – | – | – | – |
| COc1ccc(/C=C(/C(=O)N[C@@H]2c3cc4c(cc3[C@@H](c3cc(OC)c(OC)c(OC)c3)[C@H]3C(=O)OC[C@@H]32)OCO4)c2cc(OC)c(OC)c(OC)c2)c(F)c1 | – | 180 | 2700 | 2500 | 170 | 190 | 2100 | 2400 | – | – | – | – | – | – | – |
| COc1ccccc1/C=C(/C(=O)N[C@@H]1c2cc3c(cc2[C@@H](c2cc(OC)c(OC)c(OC)c2)[C@H]2C(=O)OC[C@@H]21)OCO3)c1ccccc1[N+](=O)[O-] | – | – | – | – | – | – | – | – | – | – | – | – | Active | – | – |
| COc1ccc(/C=C(/C(=O)N[C@@H]2c3cc4c(cc3[C@@H](c3cc(OC)c(OC)c(OC)c3)[C@H]3C(=O)OC[C@@H]32)OCO4)c2cc(OC)c(OC)c(OC)c2)cc1F | 2400 | – | – | – | – | – | – | 2700 | – | – | – | – | – | – | – |
| COc1ccccc1/C=C(/C(=O)N[C@@H]1c2cc3c(cc2[C@@H](c2cc(OC)c(OC)c(OC)c2)[C@H]2C(=O)OC[C@@H]21)OCO3)c1ccc([N+](=O)[O-])cc1 | – | – | – | – | – | – | – | – | – | – | – | – | Active | – | – |
| COc1ccc(/C=C\c2cc(OC)c(OC)c(OC)c2)cc1O [COMBRETASTATIN A4] | – | – | – | – | – | – | – | – | 2.49 | 84.41 | 8.03 | 5.07 | – | 50% | – |
| COc1cc(/C=C(/C(=O)N[C@@H]2c3cc4c(cc3[C@@H](c3cc(OC)c(OC)c(OC)c3)[C@H]3C(=O)OC[C@@H]32)OCO4)c2cc(OC)c(OC)c(OC)c2)ccc1F | – | 2400 | – | 2200 | 2500 | – | – | – | – | – | – | – | – | – | – |
| COc1ccc(F)c(/C=C(/C(=O)N[C@@H]2c3cc4c(cc3[C@@H](c3cc(OC)c(OC)c(OC)c3)[C@H]3C(=O)OC[C@@H]32)OCO4)c2cc(OC)c(OC)c(OC)c2)c1 | – | 2500 | – | 2700 | – | – | – | – | – | – | – | – | – | – | – |
